Measured values as given in ChEMBL document CHEMBL4808214, “Structure-activity relationship studies in substituted sulfamoyl benzamidothiazoles that prolong NF-κB activation” (Bioorg Med Chem, 2021).
Active and inactive are the calls of the source. The calls are words filed in the database; no cut-off is given here.

Assays:
[1] = target: T1, Nuclear factor NF-kappa-B complex (Homo sapiens) (UniProt Q00653+P19838+Q04206); experiment: Activation of NF-kappaB in human THP1-Blue NF-kappaB cells co-expressing NFkappaB-inducible SEAP assessed as increase in SEAP activity at 5 uM measured after 20 hrs by quanti-blue based colorimetric assay relative to control; format: cell-based; conditions: filed as activator
How it was run: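 THP1-Blue NF-κB reporter cells plated at 10^5/well in RPMI with 10% FBS, penicillin/streptomycin and Normocin. Compound added at 5 μM final (0.5% DMSO), then incubated 20 h. Secreted SEAP in the supernatant was read colorimetrically with QuantiBlue at 630 nm. Two-point normalization set vehicle (0.5% DMSO) as 100% and a reference activator as 200%.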

THP-1 = experiment: Cytotoxicity against human THP-1 cells assessed as cell viability at 5 uM measured after 18 hrs by MTT assay relative to control; format: cell-based; conditions: thp-1, 18 h
How it was run: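 THP-1 cells were plated at 10^5/well in RPMI with 10% FBS and penicillin/streptomycin, then given compound at 5 μM final (0.5% DMSO) for 18 h. MTT at 0.5 mg/mL was added for 4–6 h, followed by SDS/HCl lysis buffer overnight. Absorbance was read at 570 nm against a 650 nm reference. Viability was normalized to DMSO as 100%.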

[2] = target: T1, Nuclear factor NF-kappa-B complex (Homo sapiens); experiment: Activation of NF-kappaB in human THP-1 cells assessed as increase in IL-8 production in the presence of LPS at 5 uM measured by ELISA relative to control; format: cell-based; conditions: filed as activator
How it was run: (§1)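 THP-1 cells and BMDCs from the femurs and tibias of C57BL/6 mice were treated overnight with compound (5 μM) or vehicle (0.5% DMSO), with or without LPS at 1 ng/mL. Secreted IL-8 (THP-1) and IL-12 (BMDC) in the supernatant were measured by ELISA.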

BMDC [3] = experiment: Activation of NF-kappaB in mouse BMDC cells assessed as enhanced IL-12 production in the presence of LPS at 5 uM measured by ELISA relative to control; format: cell-based; conditions: filed as activator; how it was run: as §1
Mus musculus = organism: Mus musculus; experiment: Co-adjuvanticity in MPLA/OVA-immunized BALB/c mouse assessed as increase in ovalbumin specific IgG production at 50 nmol treated on day 0 and 21 measured after 28 days by ELISA; format: functional, organism-based; conditions: time 28.0 day
How it was run: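 BALB/c mice aged 7–9 weeks, n=5 per group, were injected into the gastrocnemius muscle on days 0 and 21. Mice were bled on day 28 and OVA-specific IgG titers measured by ELISA. Groups were compared with one-way ANOVA and Dunnett's post hoc test.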

BMDC [4] = experiment: Activation of NF-kappaB in mouse BMDC cells assessed as enhanced IL-12 production at 5 uM measured by ELISA relative to control; format: cell-based; how it was run: as §1

T1 sequence (P19838 whole entry, looked up): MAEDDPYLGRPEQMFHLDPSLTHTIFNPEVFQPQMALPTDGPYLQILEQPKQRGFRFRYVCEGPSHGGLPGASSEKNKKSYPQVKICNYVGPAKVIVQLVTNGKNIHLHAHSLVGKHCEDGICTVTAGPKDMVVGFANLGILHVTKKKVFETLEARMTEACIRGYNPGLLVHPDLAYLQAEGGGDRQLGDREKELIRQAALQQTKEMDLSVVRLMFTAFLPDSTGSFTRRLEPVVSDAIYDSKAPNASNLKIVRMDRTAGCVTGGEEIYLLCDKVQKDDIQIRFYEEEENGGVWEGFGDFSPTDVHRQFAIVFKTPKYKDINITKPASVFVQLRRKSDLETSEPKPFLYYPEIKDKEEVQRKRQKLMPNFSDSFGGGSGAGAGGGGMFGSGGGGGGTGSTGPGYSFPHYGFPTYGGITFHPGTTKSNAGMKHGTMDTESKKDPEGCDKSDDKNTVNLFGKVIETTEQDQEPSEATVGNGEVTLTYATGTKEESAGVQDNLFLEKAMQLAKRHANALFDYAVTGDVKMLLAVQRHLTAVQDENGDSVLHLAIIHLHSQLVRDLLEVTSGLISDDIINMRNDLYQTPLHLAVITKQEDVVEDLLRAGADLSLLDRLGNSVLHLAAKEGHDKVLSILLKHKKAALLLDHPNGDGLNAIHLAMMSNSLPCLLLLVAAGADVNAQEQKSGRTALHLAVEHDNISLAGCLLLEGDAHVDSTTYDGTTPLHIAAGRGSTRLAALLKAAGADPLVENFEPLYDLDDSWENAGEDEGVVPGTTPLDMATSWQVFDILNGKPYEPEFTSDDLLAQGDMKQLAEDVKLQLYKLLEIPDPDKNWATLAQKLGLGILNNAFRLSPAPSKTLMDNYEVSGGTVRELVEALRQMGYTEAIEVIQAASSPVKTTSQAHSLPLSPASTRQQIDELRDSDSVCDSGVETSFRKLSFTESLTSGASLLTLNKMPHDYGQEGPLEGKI
T1 sequence (Q00653 whole entry, looked up): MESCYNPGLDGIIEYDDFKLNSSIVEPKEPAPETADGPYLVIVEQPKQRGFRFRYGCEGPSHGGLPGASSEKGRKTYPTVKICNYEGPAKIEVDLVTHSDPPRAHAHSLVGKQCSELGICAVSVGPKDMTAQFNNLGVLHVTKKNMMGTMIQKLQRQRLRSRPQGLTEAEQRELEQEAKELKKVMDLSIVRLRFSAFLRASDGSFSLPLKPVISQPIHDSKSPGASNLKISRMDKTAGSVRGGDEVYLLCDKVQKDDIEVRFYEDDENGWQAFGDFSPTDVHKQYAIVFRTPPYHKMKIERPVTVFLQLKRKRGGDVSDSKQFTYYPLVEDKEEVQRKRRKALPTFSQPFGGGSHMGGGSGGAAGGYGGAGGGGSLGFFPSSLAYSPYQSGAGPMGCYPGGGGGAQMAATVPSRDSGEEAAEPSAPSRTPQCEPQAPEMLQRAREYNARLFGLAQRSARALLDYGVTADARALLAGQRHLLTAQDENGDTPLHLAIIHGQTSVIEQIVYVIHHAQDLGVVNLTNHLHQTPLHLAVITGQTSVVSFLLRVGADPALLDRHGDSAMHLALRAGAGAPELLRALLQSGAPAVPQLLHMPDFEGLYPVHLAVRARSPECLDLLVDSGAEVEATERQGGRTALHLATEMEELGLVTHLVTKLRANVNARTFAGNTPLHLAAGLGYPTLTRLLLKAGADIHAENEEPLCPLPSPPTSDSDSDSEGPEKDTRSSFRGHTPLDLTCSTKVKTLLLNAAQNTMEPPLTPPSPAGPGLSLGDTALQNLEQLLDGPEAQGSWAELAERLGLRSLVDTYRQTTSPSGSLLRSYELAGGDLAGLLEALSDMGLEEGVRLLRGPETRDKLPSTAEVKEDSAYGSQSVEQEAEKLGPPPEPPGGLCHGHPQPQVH
T1 sequence (Q04206 whole entry, looked up): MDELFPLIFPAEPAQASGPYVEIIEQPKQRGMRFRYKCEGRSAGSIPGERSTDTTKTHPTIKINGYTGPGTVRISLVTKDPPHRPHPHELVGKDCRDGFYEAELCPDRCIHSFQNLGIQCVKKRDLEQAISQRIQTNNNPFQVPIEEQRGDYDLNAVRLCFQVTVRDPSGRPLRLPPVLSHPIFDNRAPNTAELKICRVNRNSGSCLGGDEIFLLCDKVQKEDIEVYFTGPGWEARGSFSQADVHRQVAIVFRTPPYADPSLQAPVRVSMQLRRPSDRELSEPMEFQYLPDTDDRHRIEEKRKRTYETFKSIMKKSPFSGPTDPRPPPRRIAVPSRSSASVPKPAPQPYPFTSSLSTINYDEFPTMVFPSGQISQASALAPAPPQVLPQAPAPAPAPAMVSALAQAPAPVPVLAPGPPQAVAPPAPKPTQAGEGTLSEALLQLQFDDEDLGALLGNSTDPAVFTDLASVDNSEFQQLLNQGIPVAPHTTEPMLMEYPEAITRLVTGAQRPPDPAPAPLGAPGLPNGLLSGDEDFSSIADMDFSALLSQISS

| Structure (SMILES) | Activity [1] [%] | Activity (THP-1) [%] | Activity [2] | Activity (BMDC [3]) | Activity (Mus musculus) | Activity (BMDC [4]) |
| --- | --- | --- | --- | --- | --- | --- |
| CCCC#Cc1sc(NC(=O)c2ccc(S(=O)(=O)N3CCCCC3)cc2)nc1-c1cc(C)ccc1C | 393 | 106 | Active | Active | Active | inactive |
| CCCC1CCN(S(=O)(=O)c2ccc(C(=O)Nc3nc(-c4cc(C)ccc4C)cs3)cc2)CC1 | 517 | 111 | Active | Active | Active | inactive |
| Cc1ccc(C)c(-c2csc(NC(=O)c3ccc(S(=O)(=O)N4CCCCC4)cc3)n2)c1 | 200 | 103 | Active | Active |  | inactive |
| Cc1ccc(Br)c(-c2csc(NC(=O)c3ccc(S(=O)(=O)N4CCCCC4)cc3)n2)c1 | 254 | 98 | Active | Active |  | inactive |
| CC(C)(C)c1csc(NC(=O)c2ccc(S(=O)(=O)N3CCCCC3)cc2)n1 | 99 | 113 |  |  |  |  |
